Measurements: ChEMBL document CHEMBL5712918, “Targeting methyltransferase PRMT5 retards the carcinogenesis and metastasis of HNSCC via epigenetically inhibiting Twist1 transcription” (Neoplasia, 2020)
Active and inactive are the calls of the source. The calls are words filed in the database; no cut-off is given here.

Legend:
HSC-6 [1] = assay: Antitumor activity against human HSC-6 cells xenografted in BALB/c nude mouse model of orthotopic tumor assessed as as reduction in distant metastasis in liver at 30 mg/kg by H and E analysis; assay type: functional, organism-based
[2] = molecular target: Protein arginine N-methyltransferase 5 (Homo sapiens) (UniProt O14744); assay: Inhibition of PRMT5 in human SCC-25 cells assessed as reduction in WDR5 occupancy in Twist1 promoter region at 10 uM incubated for 4 days by Chip-qPCR analysis; assay type: cell-based; settings: time 4.0 day
Protein arginine N-methyltransferase 5 (Homo sapiens), sequence (O14744 whole entry): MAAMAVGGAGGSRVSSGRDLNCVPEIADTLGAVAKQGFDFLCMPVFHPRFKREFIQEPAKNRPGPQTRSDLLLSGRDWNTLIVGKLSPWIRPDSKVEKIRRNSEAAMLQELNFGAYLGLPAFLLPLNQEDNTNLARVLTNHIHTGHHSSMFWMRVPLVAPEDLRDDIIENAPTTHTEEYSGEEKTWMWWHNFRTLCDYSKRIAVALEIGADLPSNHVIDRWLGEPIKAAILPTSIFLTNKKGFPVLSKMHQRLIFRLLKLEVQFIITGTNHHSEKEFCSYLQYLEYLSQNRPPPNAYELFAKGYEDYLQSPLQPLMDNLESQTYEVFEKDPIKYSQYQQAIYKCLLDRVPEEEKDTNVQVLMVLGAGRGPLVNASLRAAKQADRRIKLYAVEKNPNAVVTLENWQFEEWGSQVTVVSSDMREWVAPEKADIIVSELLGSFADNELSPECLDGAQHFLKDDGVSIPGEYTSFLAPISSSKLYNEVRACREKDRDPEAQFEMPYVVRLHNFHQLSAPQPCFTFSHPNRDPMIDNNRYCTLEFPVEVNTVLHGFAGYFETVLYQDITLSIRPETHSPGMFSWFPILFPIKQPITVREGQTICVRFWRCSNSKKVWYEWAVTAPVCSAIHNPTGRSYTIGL
In short: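 SCC25 cells exposed to inhibitor at 10 μM for 4 days. ChIP used a commercial kit with anti-WDR5 or anti-Set1 (1:50), and binding at the Twist1 promoter was quantified by qPCR. Mean ± SD of three independent experiments, Student's t test.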

HSC-6 [3] = assay: Antitumor activity against human HSC-6 cells xenografted in BALB/c nude mouse assessed as reduction in Ki67-positive tumor cell at 15 to 30 mg/kg by immunohistochemistry analysis; assay type: functional, organism-based; settings: dose 15-30 mg/kg
In short: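 HSC6 subcutaneous xenograft: 6 × 10^7 cells into the back of 4-week-old BALB/c nude mice, dosed at 15 or 30 mg/kg. IHC with Ki67 1:400 or Twist1 1:250. Percent positive cells from 5 random fields per sample. Student's t test; Twist1 groups n = 6/6.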

HSC-6 [4] = assay: Antimigratory activity against human HSC-6 cells assessed as reduction in cell migration at 10 uM for 4 days by transwell assay; assay type: functional, cell-based; settings: time 4.0 day
In short: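 Transwell migration and invasion with 8-μm pore inserts. HSC6 or SCC25 cells, including lines stably overexpressing Flag-Twist1, treated at 10 μM for 4 days. Mean ± SD of three independent experiments, one-way ANOVA.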

Rattus norvegicus = assay: Antitumor activity against 4-Nitroquinoline-1-Oxide induced cancer Sprague-Dawley rat carcinogenic model assessed as reduction in lesion area of tongue tissue at 30 mg/kg, iv administered on week 12 and measured on week 22; assay type: functional, organism-based; settings: time 10.0 weeks
HSC-6 [5] = assay: Antitumor activity against human HSC-6 cells xenografted in BALB/c nude mouse model of orthotopic tumor assessed as reduction in lymphnode metastasis at 30 mg/kg by immunohistochemistry analysis; assay type: functional, organism-based
In short: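 Orthotopic model: 5 × 10^5 HSC6 cells injected submucosally into the tongue of 4-week-old BALB/c nude mice, vehicle or 30 mg/kg (n = 12 each). Cervical lymph node metastasis detected by IHC with pan-cytokeratin antibody 1:400. Metastasis rates compared by Fisher's exact test.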

SCC-25 = assay: Antimigratory activity against human SCC-25 cells assessed as reduction in cell invasion after 48 hrs incubated for 48 hrs by transwell assay; assay type: functional, cell-based
[6] = molecular target: Protein arginine N-methyltransferase 5 (Homo sapiens) (UniProt O14744); assay: Inhibition of PRMT5 in human HSC-6 cells assessed as reduction in H3R2me2 enrichment in Twist1 promoter region at 10 uM incubated for 4 days by Chip-qPCR analysis; assay type: cell-based; settings: time 4.0 day
In short: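 ChIP-qPCR at the Twist1 promoter after 4 days at 10 μM in HSC6 or SCC25 cells. Antibody ratios: H3R2me2s 1:100, H4R3me2s 1:100, WDR5 1:50, Set1 1:50; ChIP assay kit protocol. Mean ± SD of three independent experiments, Student's t test.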

[7] = Toxicity in BALB/c nude mouse xenografted with human HSC6 cells assessed as effect on kidney morphology at 15 to 30 mg/kg; assay type: organism-based; settings: in vivo, dose 15-30 mg/kg
In short: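 Subcutaneous xenograft in 4-week-old BALB/c nude mice given 6 × 10^7 HSC6 cells into the back. Groups were control, 15 mg/kg and 30 mg/kg. Body weight was monitored and major organs were examined for toxicity.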

[8] = molecular target: Protein arginine N-methyltransferase 5 (Homo sapiens) (UniProt O14744); assay: Inhibition of PRMT5 in human SCC-25 cells assessed as increase in E-cadherin protein expression level at 10 uM incubated for 4 days by western blot analysis; settings: time 4.0 day

Q: Which Activity (HSC-6 [1]) does the source give for `O=C(NC[C@H](O)CN1CCc2ccccc2C1)c1cc(NC2COC2)ncn1` here?
A: Active

Q: And the inhibition [2]?
A: Active

Q: And the Activity (HSC-6 [3])?
A: Active

Q: And the Activity (HSC-6 [4])?
A: Active

Q: What about the Activity (Rattus norvegicus) of the same molecule?
A: Active

Q: And the Activity (HSC-6 [5])?
A: Active

Q: What about the Activity (SCC-25) of the same molecule?
A: Active

Q: And the inhibition [6]?
A: Active

Q: And the Activity [7]?
A: Non-Toxic

Q: And the inhibition [8]?
A: Active
